High-throughput results from PubChem.
Rows were chosen to be rich in hits. Some 2.3% of all compounds tested hit in one or more screens of this group.
STEP inh – STEP phosphatase inhibitors, primary screen, biochemical, fluorescence intensity, uHTS; Tyrosine-protein phosphatase non-receptor type 5 (Homo sapiens), P54829; recombinant STEP, OMFP fluorogenic substrate; inhibition, % at 20 µM; hit rate 0.25% among 360,000; AID 588621, 2011;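 active = inhibition at 20 µM, scaled per plate between control wells, above about 37%, limit read from the data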;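 also: 0% = DMSO with enzyme and substrate and 100% = substrate only without enzyme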
Target sequence (P54829 whole entry, looked up): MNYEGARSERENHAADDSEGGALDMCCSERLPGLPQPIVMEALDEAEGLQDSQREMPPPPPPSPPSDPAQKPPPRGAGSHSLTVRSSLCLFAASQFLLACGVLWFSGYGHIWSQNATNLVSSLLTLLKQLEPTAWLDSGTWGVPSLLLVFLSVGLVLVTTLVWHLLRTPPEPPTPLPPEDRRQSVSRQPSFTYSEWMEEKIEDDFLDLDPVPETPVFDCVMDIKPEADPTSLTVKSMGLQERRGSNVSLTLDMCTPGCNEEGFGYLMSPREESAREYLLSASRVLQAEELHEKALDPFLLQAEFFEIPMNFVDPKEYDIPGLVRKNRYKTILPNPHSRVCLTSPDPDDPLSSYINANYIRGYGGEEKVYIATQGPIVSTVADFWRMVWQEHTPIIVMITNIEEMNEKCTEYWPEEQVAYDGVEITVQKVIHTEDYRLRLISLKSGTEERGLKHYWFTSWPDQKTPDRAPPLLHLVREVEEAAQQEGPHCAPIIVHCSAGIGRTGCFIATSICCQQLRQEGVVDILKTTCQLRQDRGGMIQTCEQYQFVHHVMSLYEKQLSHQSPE
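System: STEP (striatal-enriched tyrosine phosphatase) enzyme, cell-free; medium: Bis-Tris pH 6.0 buffer with DTT, detergent; dosing: 20 µM, 1% DMSO; times: reaction 20 min, ambient temperature; detection: fluorescence, 480/540 nm; read-out basis: normalized % inhibition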
SUMO1 PPI mod – modulators of SUMO1 protein-protein interactions, primary screen, biochemical, uHTS. AID 602429, 2012. hit rate 0.33% among 360,000. SUMO1 binding to a labelled peptide, TR-FRET, 1 h. inhibition, % at 20 µM; in the data active = inhibition above about 37%
Target sequence (P63165 whole entry, looked up): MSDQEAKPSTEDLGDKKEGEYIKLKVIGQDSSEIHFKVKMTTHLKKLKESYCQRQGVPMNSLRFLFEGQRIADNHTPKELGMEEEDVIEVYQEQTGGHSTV
LMPTP inh – LMPTP phosphatase inhibitors, primary screen, biochemical, fluorescence intensity, uHTS; recombinant LMPTP-A, OMFP fluorogenic substrate; inhibition, % at 20 µM; hit rate 0.22% among 360,000; AID 651560, 2012;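 active = compounds that cut the enzyme signal by at least half of the control window in the single-dose screen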;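 also: plate controls were DMSO wells with enzyme plus substrate for no effect and substrate without enzyme for full effect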
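Assay system: LMPTP-A phosphatase enzyme | Input: 0.625 nM enzyme | Also added: Fluorogenic phosphatase substrate OMFP at 400 µM final | Compound dosing: One test concentration per compound, 20 µM, with 3% DMSO overall | Schedule: 50 min enzyme reaction at room temperature, protected from light | Signal: Fluorescence intensity | Benchmarks: no-enzyme and uninhibited controls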
Rpn11 block – Rpn11 (PSMD14) deubiquitinase inhibitors, primary screen, biochemical, fluorescence polarization, uHTS; 26S proteasome non-ATPase regulatory subunit 14 (Homo sapiens), O00487; human 26S proteasome, Ub4-pepOG fluorescence polarization; 20S core pre-blocked with epoxomicin; inhibition, % at 20 µM; hit rate 0.59% among 360,000; AID 588493, 2011;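 active = inhibition at 20 µM, scaled to each plate's controls, above about 33%, limit read from the data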
DNMT1 block – human DNMT1 methyltransferase inhibitors, primary screen, biochemical, molecular beacon, fluorescence, HinP1I cleavage, uHTS; DNA (cytosine-5)-methyltransferase 1 (Homo sapiens), P26358; inhibition (reported as % activation of signal), % at 10 µM; hit rate 0.83% among 360,000; AID 588458, 2011; in the data active = inhibition above about 50%
Scp-1 inhibitor – Scp-1 phosphatase inhibitors, primary screen, biochemical, colorimetric, uHTS. Carboxy-terminal domain RNA polymerase II polypeptide A small phosphatase 1 (Homo …. Recombinant Scp1, phosphopeptide, malachite green phosphate absorbance. inhibition, % at 20 µM. hit rate 0.88% among 340,000. AID 493091, 2011;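 active = inhibition above about 50% at 20 µM, limit read from the data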;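 also: plate controls were DMSO wells with enzyme for no effect and wells lacking enzyme for full effect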
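System: truncated SCP-1 phosphatase (76-261aa); medium: Tris acetate buffer pH 5.5 with MgCl2 and Tween-20; incubation: 45 min room-temperature reaction, 5 min colour, 30 min stabiliser; compound: single 20 µM dose, 1% DMSO; reagent: Phosphorylated 17-residue peptide substrate; read-out: % inhibition at 20 µM; technique: colorimetric free-phosphate detection, absorbance 630 nm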
Scp-1 conf – Scp-1 phosphatase inhibitors, retest, confirmation, biochemical, colorimetric, single concentration; shares compounds with Scp-1 inhibitor; recombinant SCP-1 catalytic domain, phosphate release, malachite green absorbance; inhibition, % at 20 µM; hit rate 61% among 2,500;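 also: plate controls were DMSO with enzyme for no effect and buffer wells lacking enzyme for full effect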
Scp-1 MG ctr – colorimetric readout interference by compounds, confirmation, artefact control for Scp-1 inhibitor project, biochemical, single concentration; Colorimetric interference counterscreen, malachite green absorbance 630 nm; shares compounds with Scp-1 inhibitor; 2,500 tested, under 10 active; apparent inhibition (interference), % at 20 µM;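 also: compounds added after enzyme reaction finished so only phosphate colour detection is probed; plate controls were DMSO wells with completed Scp-1 reaction for no effect and substrate wells lacking enzyme for full effect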
Scp1 DSF – Scp-1 binding by thermal shift, confirmation, orthogonal assay for Scp-1 inhibitor project, biophysical, differential scanning fluorimetry; shares compounds with Scp-1 inhibitor; Recombinant SCP1, Sypro Orange thermal shift Tm; thermal shift relative to vanadate control, % at 40 µM; hit rate 25% among 1,500; AID 540329, 2011;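 active = substances whose mean melting-temperature shift, as a percentage of the reference inhibitor's shift, reaches about 5.3%, limit read from the data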;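 also: 0% = Tm of DMSO wells and 100% = Tm with sodium orthovanadate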
The depositor's hits bear a star; · = no result given.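 The calls were made as follows, unless noted: active = inhibition of at least 30% at 20 µM; inactive = the rest.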

SMILES	STEP inh	SUMO1 PPI mod	LMPTP inh	Rpn11 block	DNMT1 block	Scp-1 inhibitor	Scp-1 conf	Scp-1 MG ctr	Scp1 DSF
COc1cccc2c(SCC(=O)N/N=C/c3ccc(O)c(O)c3)cc(C)nc12	6	10	38	-8	8	-4	·	·	·
COc1ccc(S(=O)(=O)Nc2ccc3c(c2)C(=O)N([C@H](C)CO)C[C@H](C)[C@@H](CN(C)S(=O)(=O)c2ccc(OC)cc2)O3)cc1	1	2	-1	2	-8	66*	14	2	·
O=C(/C=C/c1ccco1)NC(=S)Nc1cccc(-c2nc3ccccc3s2)c1	-1	23	5	32	32	-14	·	·	·
C/C(=N\NC(=O)c1nnn(-c2nonc2N)c1C)c1ccc(-c2ccccc2)cc1	-1	4	-1	-1	13	1	·	·	·
Cc1cc(OCC(=O)Nc2ccc(N3CCN(C)CC3)cc2)ccc1Cl	0	-7	-1	0	2	-8	·	·	·
Cc1ccc(C(=O)N/N=C\C=C\c2ccc(Br)cc2)cn1	6	-19	1	3	6	72*	48*	-6	-16
CN1CCc2c(sc(NC(=O)c3ccc(S(=O)(=O)N4CCCCCC4)cc3)c2C(N)=O)C1	3	-4	3	62*	4	1	·	·	·
CCOC(=O)N1CCC(N2Cc3cccc(C(=O)NCc4ccc5c(c4)OCO5)c3C2=O)CC1	6	8	3	-8	20	92*	65*	-12	-6
NC(=O)CSc1nc2ccccc2c(=O)n1-c1ccccc1	-2	-3	-1	0	1	-6	·	·	·
O=C(CC(=O)Nc1ccccc1[N+](=O)[O-])Nc1ccccc1[N+](=O)[O-]	0	-25	-2	-6	-1	4	·	·	·
Cc1cc(C)n(CCCNC(=O)C2CC(=O)N(Cc3ccccc3)C2)n1 (configuration not stated)	-2	-2	-4	-1	-5	-3	-3	-4	·
O=C(Nc1ccc(C(F)(F)F)cc1)c1ccccc1-n1cnnn1	0	-4	-1	0	1	-4	·	·	·
COc1cc(CNc2nnnn2C)cc(OC)c1OC	-4	2	-1	-1	1	-6	·	·	·
COc1ccc(S(=O)(=O)/N=C2/NC(=O)/C(=C\c3ccco3)S2)cc1	1	9	-1	5	23	0	·	·	·
Brc1ccc(-c2nn3c(-c4ccccn4)nnc3s2)o1	6	-2	0	-8	8	72*	50*	-11	2
COc1ccc([C@@H]2CC(=O)c3c(O)cc(O[C@@H]4O[C@H](CO[C@@H]5O[C@@H](C)[C@H](O)[C@@H](O)[C@H]5O)[C@@H](O)[C@H](O)[C@H]4O)cc3O2)cc1O	3	12	-1	-5	25	62*	39*	-13	-7
NC(=O)COC(=O)c1cccc(S(=O)(=O)N2CCN(c3ccccc3)CC2)c1	1	2	-1	1	2	6	·	·	·
NNC(=O)CCN(Cc1ccco1)S(=O)(=O)c1ccc(Cl)cc1	-3	-3	-1	-1	0	1	·	·	·
O=C(COc1ccccc1)NC1CCCCCCC1	0	4	0	-3	0	1	·	·	·
Cc1cc(C)c2nc3nc(C)c(C)cc3c(N)c2c1	4	-11	11	13	36	-7	·	·	·
N#Cc1c(SCC(=O)Nc2cccc(C(F)(F)F)c2)sc2c(O)cc(=O)[nH]c12	5	13	13	26	7	54*	34*	-13	8.1*
COc1ccc(-n2nc3c(N4CCC(C(=O)NCCc5ccccc5C)CC4)nnc(C)c3c2C)cc1	1	-14	28	12	5	3	·	·	·
CSc1nnc(-c2ccncc2)n1/N=C/c1cn(-c2ccccc2)nc1-c1ccc(Cl)cc1	-2	8	2	-10	6	11	·	·	·
Cc1cccc(C(=O)OCC(=O)NC(C)CCc2ccccc2)c1O (configuration not stated)	1	2	0	-7	-3	-12	·	·	·
COc1ccc(C2=CC(=O)OC3(CCCCC3)O2)cc1	0	3	0	-4	2	-9	·	·	·
SMILES	STEP inh	SUMO1 PPI mod	LMPTP inh	Rpn11 block	DNMT1 block	Scp-1 inhibitor	Scp-1 conf	Scp-1 MG ctr	Scp1 DSF
O=C(NCC(=O)N(Cc1cccs1)C(C(=O)NC1CCCCC1)c1ccncc1)c1ccco1 (configuration not stated)	0	-2	0	-3	-9	52*	-15	-19	·
C/C=C(/C)C(=O)Nc1cccc(C2=NOC3(C2)C[C@H](C(N)=O)N(C(=O)c2ccc(Cl)cc2)C3)c1 (some centres not stated)	-1	4	2	-1	-6	-6	·	·	·
CSc1ccccc1NC(=O)CN(C)CC(=O)c1[nH]c(C)c(C(C)=O)c1C	-1	-4	-1	4	3	101*	-19	-24	·
CCCn1c(C)nc2c(c1=O)c1nc3ccccc3nc1n2CCC1=CCCCC1	3	-11	1	8	-1	3	·	·	·
C[C@H](CO)N1C[C@H](C)[C@@H](CN(C)S(=O)(=O)c2ccccc2)Oc2ccc(NC(=O)C3CC3)cc2C1=O	1	-4	-2	-1	6	62*	0	-19	·
CCOC(=O)Cn1c(=NC(=O)c2sc3ccccc3c2Cl)sc2cc(S(N)(=O)=O)ccc21	14	3	58*	11	36	67*	75*	-12	7.9*
O=C(C1COc2ccccc2O1)N1CCN(c2ccc(C(F)(F)F)cn2)CC1 (configuration not stated)	-2	-1	1	0	3	87*	-12	-19	·
